Assays:
Type in all cases: functional
Conditions in all cases: route intraperitoneal
Mus musculus [1] = assay: Antitumor activity in mice bearing Ehrlich ascites tumor cells at 100 mg/kg ip
Outline: (§1)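 Female Swiss mice (average weight 21 ± 1 g), groups of eight, implanted with 10^6 Ehrlich ascites tumor cells from donor mice; single ip dose in DMSO given 24 h later, starting at 100 mg/kg, repeated at lower doses in new groups if active. Deaths followed for 60 days; % T/C = mean survival time treated vs vehicle controls (10 mice).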

Mus musculus [2] = assay: Antitumor activity in mice bearing Ehrlich ascites tumor cells at 50 mg/kg ip; outline: as §1
Mus musculus [3] = assay: Antitumor activity in mice bearing Ehrlich ascites tumor cells at 25 mg/kg ip; outline: as §1
Mus musculus [4] = assay: Antitumor activity in mice bearing Ehrlich ascites tumor cells at 12.5 mg/kg ip; outline: as §1

Compound | T/C (Mus musculus [1]) | T/C (Mus musculus [2]) | also measured
Cc1nc2sccn2c1/C=N/N=C(N)N.Cl | 100% | – | –
Cl.N=C(N)N/N=C/c1c(-c2ccccc2)nc2n1CCS2 | – | 100% | –
Cc1nc2n(c1/C=N/N=C(N)N)CCS2.Cl | – | 100% | –
Cc1ccc(-c2nc3sccn3c2/C=N/N=C(N)N)cc1.Cl | – | – | T/C (Mus musculus [3]): 110%
Cl.N=C(N)N/N=C/c1c(Cl)nc2n1CCS2 | 180% | – | –
Cl.N=C(N)N/N=C/c1c(-c2ccc(Cl)cc2)nc2sccn12 | – | – | T/C (Mus musculus [4]): 190%
Cl.N=C(N)N/N=C/c1c(-c2ccccc2)nc2sccn12 | – | 120% | –
Cl.N=C(N)N/N=C/c1c(Cl)nc2sccn12 | – | 200% | –
Cc1ccc(-c2nc3n(c2/C=N/N=C(N)N)CCS3)cc1.Cl | – | 100% | –
O=c1[nH]cc(F)c(=O)[nH]1 [FLUOROURACIL] | 180% | – | –

— ChEMBL document CHEMBL1126111, “Potential antitumor agents. 21. Structure determination and antitumor activity of imidazo[2,1-b]thiazole guanylhydrazones” (1992)
